Measured values from ChEMBL document CHEMBL1153097, “Synthesis and biological evaluation of a novel series of pyrazole chalcones as anti-inflammatory, antioxidant and antimicrobial agents” (Bioorg Med Chem, 2009).

Experiments:
Bacillus subtilis = assay: Antimicrobial activity against Bacillus subtilis MTCC 1789 at 100 ug/ml after 24 hrs by agar diffusion method; format: functional; details: MTCC 1789, 24 h, read-out: IZ
Outline: (§1)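 Agar diffusion on Mueller Hinton agar. Plates were seeded with 0.1 mL of bacterial suspension at 10⁵ cfu/mL in 0.85% sterile saline. Duplicate plates were incubated 24 h at 37 °C, and the zone of inhibition was measured in mm.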

Aspergillus niger [1] = assay: Antimicrobial activity against Aspergillus niger MTCC 1781 at 250 ug/ml after 48 hrs by agar diffusion method; format: functional; details: MTCC 1781, 48 h, read-out: IZ
Outline: (§2)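 Agar diffusion on Sabouraud's dextrose agar. Plates were spread with 0.1 mL of fungal spore suspension in sterile distilled water, adjusted to 10⁶ cfu/mL. Duplicate plates were incubated 48 h at 28 °C, and the zone of inhibition was measured in mm.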

Trichoderma viride [2] = assay: Antimicrobial activity against Trichoderma viride MTCC 167 at 250 ug/ml after 48 hrs by agar diffusion method; format: functional; details: MTCC 167, 48 h, read-out: IZ; outline: as §2
Aspergillus flavus [3] = assay: Antimicrobial activity against Aspergillus flavus MTCC 2501 at 250 ug/ml after 48 hrs by agar diffusion method; format: functional; details: MTCC 2501, 48 h, read-out: IZ; outline: as §2
THP-1 [4] = assay: Antiinflammatory activity in human THP1 cells assessed as inhibition of LPS-induced TNFalpha release at 10 uM after 24 hrs by ELISA; format: functional; details: THP-1, 24 h
Outline: (§3)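 PMA-differentiated THP-1 cells in RPMI 1640 with 10% FBS, penicillin and streptomycin. Test compound in 0.5% DMSO added 30 min at 37 °C before E. coli 0127:B8 LPS, then further incubation at 37 °C. Supernatant TNF-α and IL-6 measured by ELISA. Percent inhibition calculated against control.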

THP-1 [5] = assay: Antiinflammatory activity in human THP1 cells assessed as inhibition of LPS-induced IL6 release at 10 uM after 24 hrs by ELISA; format: functional; details: THP-1, 24 h; outline: as §3
THP-1 [6] = assay: Cytotoxicity against human THP1 cells assessed as CCK8 […] at 10 uM after 24 hrs […]; format: cell-based; details: thp-1, 24 h
Outline: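 Cytotoxicity was read with CCK-8 in the same wells as the cytokine assay. PMA-differentiated THP-1 cells were exposed to compound in 0.5% DMSO for 30 min at 37 °C, then stimulated with LPS and incubated further at 37 °C.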

[7] = tested on: Radical scavenging activity; assay: Antioxidant activity assessed as DPPH radical scavenging activity; format: functional; design: concentration or dose not given beside the values
Escherichia coli = assay: Antimicrobial activity against Escherichia coli MTCC 1650 at 100 ug/ml after 24 hrs by agar diffusion method; format: functional; details: MTCC 1650, 24 h, read-out: IZ; outline: as §1
Staphylococcus aureus = assay: Antimicrobial activity against Staphylococcus aureus MTCC 96 at 100 ug/ml after 24 hrs by agar diffusion method; format: functional; details: MTCC 96, 24 h, read-out: IZ; outline: as §1
Proteus vulgaris = assay: Antimicrobial activity against Proteus vulgaris MTCC 1771 at 100 ug/ml after 24 hrs by agar diffusion method; format: functional; details: MTCC 1771, 24 h, read-out: IZ; outline: as §1
Klebsiella pneumoniae = assay: Antimicrobial activity against Klebsiella pneumoniae NCIM 2957 at 100 ug/ml after 24 hrs by agar diffusion method; format: functional; details: NCIM 2957, 24 h, read-out: IZ; outline: as §1
Aspergillus niger [8] = assay: Antimicrobial activity against Aspergillus niger MTCC 1781 at 30 ug/ml after 48 hrs by agar diffusion method; format: functional, organism-based
Outline: (§4)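 Fungal spore suspensions in sterile distilled water adjusted to 10⁶ cfu/mL; 0.1 mL spread on Sabouraud's dextrose agar plates. Duplicate plates incubated 48 h at 28 ± 0.2 °C. Activity read as zone of inhibition in mm.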

Trichoderma viride [9] = assay: Antimicrobial activity against Trichoderma viride MTCC 167 at 30 ug/ml after 48 hrs by agar diffusion method; format: functional, organism-based; outline: as §4
Aspergillus flavus [10] = assay: Antimicrobial activity against Aspergillus flavus MTCC 2501 at 30 ug/ml after 48 hrs by agar diffusion method; format: functional, organism-based; outline: as §4

COc1ccc(C(=O)/C=C/c2cn(-c3ccccc3)nc2-c2ccccc2Cl)c(OC)c1
zone of inhibition at 100 µg/mL (Bacillus subtilis): 7 mm
zone of inhibition at 250 µg/mL (Aspergillus niger [1]): 11 mm
zone of inhibition at 250 µg/mL (Trichoderma viride [2]): 12 mm
zone of inhibition at 250 µg/mL (Aspergillus flavus [3]): 9 mm
inhibition at 10 µM (THP-1 [4]): 0%
inhibition at 10 µM (THP-1 [5]): 14.5%
Activity (THP-1 [6]): 0%
Activity [7]: 13.8%
zone of inhibition at 100 µg/mL (Escherichia coli): 12 mm
zone of inhibition at 100 µg/mL (Staphylococcus aureus): 8 mm

COc1ccc(C(=O)/C=C/c2cn(-c3ccccc3)nc2-c2ccc(F)cc2)c(OC)c1
zone of inhibition at 100 µg/mL (Bacillus subtilis): 14 mm
zone of inhibition at 250 µg/mL (Aspergillus niger [1]): 13 mm
zone of inhibition at 250 µg/mL (Trichoderma viride [2]): 14 mm
zone of inhibition at 250 µg/mL (Aspergillus flavus [3]): 12 mm
inhibition at 10 µM (THP-1 [4]): 0%
inhibition at 10 µM (THP-1 [5]): 0%
Activity (THP-1 [6]): 0%
Activity [7]: 26.7%
zone of inhibition at 100 µg/mL (Escherichia coli): 12 mm
zone of inhibition at 100 µg/mL (Proteus vulgaris): 10 mm
zone of inhibition at 100 µg/mL (Staphylococcus aureus): 15 mm

COc1ccc(C(=O)/C=C/c2cn(-c3ccccc3)nc2-c2ccc(OC)cc2OC)c(OC)c1
zone of inhibition at 100 µg/mL (Bacillus subtilis): 6 mm
zone of inhibition at 250 µg/mL (Aspergillus niger [1]): 12 mm
zone of inhibition at 250 µg/mL (Trichoderma viride [2]): 14 mm
zone of inhibition at 250 µg/mL (Aspergillus flavus [3]): 13 mm
inhibition at 10 µM (THP-1 [4]): 0%
inhibition at 10 µM (THP-1 [5]): 37.9%
Activity (THP-1 [6]): 2.5107%
Activity [7]: 30.3%
zone of inhibition at 100 µg/mL (Escherichia coli): 10 mm
zone of inhibition at 100 µg/mL (Klebsiella pneumoniae): 8 mm
zone of inhibition at 100 µg/mL (Staphylococcus aureus): 7 mm

COc1ccc(C(=O)/C=C/c2cn(-c3ccccc3)nc2-c2ccc(Cl)cc2Cl)c(OC)c1
zone of inhibition at 100 µg/mL (Bacillus subtilis): 9 mm
zone of inhibition at 250 µg/mL (Aspergillus niger [1]): 8 mm
zone of inhibition at 250 µg/mL (Trichoderma viride [2]): 10 mm
zone of inhibition at 250 µg/mL (Aspergillus flavus [3]): 10 mm
inhibition at 10 µM (THP-1 [4]): 0%
inhibition at 10 µM (THP-1 [5]): 40.8%
Activity (THP-1 [6]): 0%
Activity [7]: 18.2%
zone of inhibition at 100 µg/mL (Escherichia coli): 11 mm
zone of inhibition at 100 µg/mL (Staphylococcus aureus): 10 mm

COc1ccc(C(=O)/C=C/c2cn(-c3ccccc3)nc2-c2ccc(Cl)cc2)c(OC)c1
zone of inhibition at 100 µg/mL (Bacillus subtilis): 13 mm
zone of inhibition at 250 µg/mL (Aspergillus niger [1]): 11 mm
zone of inhibition at 250 µg/mL (Trichoderma viride [2]): 13 mm
zone of inhibition at 250 µg/mL (Aspergillus flavus [3]): 10 mm
inhibition at 10 µM (THP-1 [4]): 1.13%
inhibition at 10 µM (THP-1 [5]): 2.71%
Activity (THP-1 [6]): 11.488%
Activity [7]: 18.7%
zone of inhibition at 100 µg/mL (Escherichia coli): 11 mm
zone of inhibition at 100 µg/mL (Proteus vulgaris): 12 mm
zone of inhibition at 100 µg/mL (Staphylococcus aureus): 11 mm

NYSTATIN
inhibition zone (IZ) (Aspergillus niger [8]): 11 mm
inhibition zone (IZ) (Trichoderma viride [9]): 12 mm
inhibition zone (IZ) (Aspergillus flavus [10]): 11 mm

COc1ccc(C(=O)/C=C/c2cn(-c3ccccc3)nc2-c2ccc(Br)cc2)c(OC)c1
zone of inhibition at 100 µg/mL (Bacillus subtilis): 7 mm
zone of inhibition at 250 µg/mL (Aspergillus niger [1]): 11 mm
zone of inhibition at 250 µg/mL (Trichoderma viride [2]): 13 mm
zone of inhibition at 250 µg/mL (Aspergillus flavus [3]): 13 mm
inhibition at 10 µM (THP-1 [4]): 1.81%
inhibition at 10 µM (THP-1 [5]): 11.3%
Activity (THP-1 [6]): 0%
Activity [7]: 17.2%
zone of inhibition at 100 µg/mL (Escherichia coli): 9 mm
zone of inhibition at 100 µg/mL (Klebsiella pneumoniae): 10 mm
zone of inhibition at 100 µg/mL (Staphylococcus aureus): 8 mm
